# Source: ChEMBL document CHEMBL1165950, “Design and synthesis of new potent anticancer pyrazoles with high FLT3 kinase inhibitory selectivity” (Bioorg Med Chem, 2010)
# Legend:
# Assay type in all cases: functional
# EKVX = assay: Cytotoxicity against human EKVX cells assessed as cell growth at 0.001 uM after 48 hrs by sulforhodamine B assay; conditions: read-out: Activity
# HOP-62 = assay: Cytotoxicity against human HOP62 cells assessed as cell growth at 10 uM after 48 hrs by sulforhodamine B assay; conditions: HOP-62, 48 h, read-out: Activity
# OVCAR-4 = assay: Cytotoxicity against human OVCAR4 cells assessed as cell growth at 0.001 uM after 48 hrs by sulforhodamine B assay; conditions: OVCAR-4, 48 h, read-out: Activity
# SF-268 [1] = assay: Cytotoxicity against human SF268 cells assessed as cell growth at 0.001 uM after 48 hrs by sulforhodamine B assay; conditions: SF-268, 48 h, read-out: Activity
# NCI-H460 [2] = assay: Growth inhibition of human NCI-H460 cells after 48 hrs by sulforhodamine B assay; conditions: NCI-H460, 48 h
# Summary of the method: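 NCI 60-cell screen, five-dose mode. Cells grown in RPMI 1640 with 5% FBS and 2 mM L-glutamine and plated at 5000-40,000 cells/well according to doubling time. After 24 h preincubation, a Tz plate was TCA-fixed. Five concentrations (10-fold or 1/2 log dilutions) were applied for 48 h at 37 °C. SRB staining read at 515 nm. IC50 taken from [(Ti-Tz)/(C-Tz)]×100 = 50.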
# ACHN [3] = assay: Cytotoxicity against human ACHN cells assessed as cell growth at 1 uM after 48 hrs by sulforhodamine B assay; conditions: read-out: Activity
# Summary of the method: (§1)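 NCI-60 five-dose screen. Cells were grown in RPMI 1640 with 5% FBS and 2 mM L-glutamine, plated at 5000–40,000 cells/well and preincubated for 24 h. Time-zero plates were TCA-fixed. DMSO-solubilized drug was added at five concentrations (10-fold or ½-log serial dilutions) for 48 h at 37 °C, 5% CO2. Cells were TCA-fixed, stained with 0.4% SRB and read at 515 nm. Percent growth used time-zero, control and test absorbances.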
# K562 = assay: Cytotoxicity against human K562 cells assessed as cell growth at 10 uM; conditions: read-out: Activity
# Summary of the method: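 Single-dose NCI-60 screen at 10 µM. Cells were grown in RPMI 1640 with 5% FBS and 2 mM L-glutamine, then treated for 48 h at 37 °C. Protein was measured by SRB staining with absorbance at 515 nm. Percentage growth was recorded, and inhibition percentage was calculated as 100 minus growth percentage.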
# SF-268 [4] = assay: Cytotoxicity against human SF268 cells assessed as cell growth at 10 uM; conditions: read-out: Activity
# Summary of the method: (§2)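 NCI-60 screen: cells grown in RPMI 1640 with 5% FBS and 2 mM L-glutamine, plated at 5000–40,000 cells/well according to doubling time, and preincubated 24 h at 37 °C, 5% CO2. The single 10 µM dose (DMSO stock) was added, then incubated 48 h. Cells were TCA-fixed and stained with 0.4% SRB, read at 515 nm, and growth % calculated against time-zero and control plates.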
# NCI-H522 [5] = assay: Cytotoxicity against human NCI-H522 cells assessed as cell growth at 10 uM; conditions: read-out: Activity; summary of the method: as §2
# HT-29 = assay: Cytotoxicity against human HT-29 cells assessed as cell growth at 0.01 uM after 48 hrs by sulforhodamine B assay; conditions: HT-29, 48 h, read-out: Activity
# MOLT-4 [6] = assay: Cytotoxicity against human MOLT4 cells assessed as cell growth at 0.01 uM after 48 hrs by sulforhodamine B assay; conditions: MOLT-4, 48 h, read-out: Activity
# NCI-H460 [7] = assay: Cytotoxicity against human NCI-H460 cells assessed as cell growth at 10 uM after 48 hrs by sulforhodamine B assay; conditions: NCI-H460, 48 h, read-out: Activity
# SF-539 [8] = assay: Cytotoxicity against human SF539 cells assessed as cell growth at 10 uM; conditions: read-out: Activity; summary of the method: as §2
# SNB-19 = assay: Cytotoxicity against human SNB19 cells assessed as cell growth at 10 uM; conditions: read-out: Activity; summary of the method: as §2
# SF-268 [9] = assay: Cytotoxicity against human SF268 cells assessed as cell growth at 1 uM after 48 hrs by sulforhodamine B assay; conditions: SF-268, 48 h, read-out: Activity
# IGROV-1 = assay: Cytotoxicity against human IGROV1 cells assessed as cell growth at 10 uM after 48 hrs by sulforhodamine B assay; conditions: IGROV-1, 48 h, read-out: Activity
# HOP-92 [10] = assay: Cytotoxicity against human HOP92 cells assessed as cell growth at 1 uM after 48 hrs by sulforhodamine B assay; conditions: HOP-92, 48 h, read-out: Activity
# MOLT-4 [11] = assay: Cytotoxicity against human MOLT4 cells assessed as cell growth at 10 uM; conditions: read-out: Activity; summary of the method: as §2
# NCI-H522 [12] = assay: Cytotoxicity against human NCI-H522 cells assessed as cell growth at 1 uM after 48 hrs by sulforhodamine B assay; conditions: NCI-H522, 48 h, read-out: Activity
# NCI-H23 = assay: Cytotoxicity against human NCI-H23 cells assessed as cell growth at 0.01 uM after 48 hrs by sulforhodamine B assay; conditions: NCI-H23, 48 h, read-out: Activity
# OVCAR-8 [13] = assay: Cytotoxicity against human OVCAR8 cells assessed as cell growth at 100 nM after 48 hrs by sulforhodamine B assay; conditions: OVCAR-8, 48 h, read-out: Activity
# RXF 393 = assay: Cytotoxicity against human RXF393 cells assessed as cell growth at 0.01 uM after 48 hrs by sulforhodamine B assay; conditions: RXF 393, 48 h, read-out: Activity
# ACHN [14] = assay: Cytotoxicity against human ACHN cells assessed as cell growth at 10 uM after 48 hrs by sulforhodamine B assay; conditions: read-out: Activity; summary of the method: as §1
# OVCAR-3 = assay: Cytotoxicity against human OVCAR-3 cells assessed as cell growth at 10 uM; conditions: read-out: Activity; summary of the method: as §2
# OVCAR-8 [15] = assay: Cytotoxicity against human OVCAR8 cells assessed as cell growth at 10 uM; conditions: read-out: Activity; summary of the method: as §2
# HOP-92 [16] = assay: Cytotoxicity against human HOP92 cells assessed as cell growth at 10 uM after 48 hrs by sulforhodamine B assay; conditions: HOP-92, 48 h, read-out: Activity
# SF-539 [17] = assay: Cytotoxicity against human SF539 cells assessed as cell growth at 100 nM after 48 hrs by sulforhodamine B assay; conditions: SF-539, 48 h, read-out: Activity
# CCRF-CEM = assay: Cytotoxicity against human CCRF-CEM cells assessed as cell growth at 10 uM after 48 hrs by sulforhodamine B assay; conditions: read-out: Activity; summary of the method: as §1
# DU-145 = assay: Cytotoxicity against human DU145 cells assessed as cell growth at 0.001 uM after 48 hrs by sulforhodamine B assay; conditions: DU-145, 48 h, read-out: Activity
# NCI-H322M = assay: Cytotoxicity against human NCI-H322M cells assessed as cell growth at 1 uM after 48 hrs by sulforhodamine B assay; conditions: read-out: Activity
# BT-549 = assay: Growth inhibition of human BT549 cells after 48 hrs by sulforhodamine B assay; conditions: BT-549, 48 h
# Summary of the method: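 NCI five-dose SRB assay in RPMI 1640 with 5% FBS and 2 mM L-glutamine. Cells were preincubated 24 h, then exposed 48 h at 37 °C to five concentrations (10-fold or half-log serial dilutions from DMSO stocks). TCA fixation, SRB staining, and absorbance at 515 nm followed. IC50 was taken where [(Ti−Tz)/(C−Tz)]×100 = 50, with Tz as time-zero cell density.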
# [18] = read-out: LC50 (the source's name)
smiles,measurement,setting,value
COc1cc(C)cc(-c2c(-c3ccnc(-c4ccc(C(C)=O)cc4)c3)cnn2CC#N)c1,growth at 0.001 µM,EKVX,95%
same,growth at 10 µM,HOP-62,11%
same,growth at 0.001 µM,OVCAR-4,102%
same,growth at 0.001 µM,SF-268 [1],97%
same,GI50,NCI-H460 [2],2.41 µM
same,CC50,NCI-H460 [2]; [18],> 100 µM
same,growth at 1 µM,ACHN [3],21%
same,growth at 10 µM,K562,30.1%
same,growth at 10 µM,SF-268 [4],90.5%
same,growth at 10 µM,NCI-H522 [5],45%
same,growth at 0.01 µM,HT-29,96%
same,growth at 0.01 µM,MOLT-4 [6],99%
same,growth at 10 µM,NCI-H460 [7],2%
same,growth at 10 µM,SF-539 [8],59.9%
same,growth at 10 µM,SNB-19,73.7%
same,growth at 1 µM,SF-268 [9],15%
same,growth at 10 µM,IGROV-1,14%
same,growth at 1 µM,HOP-92 [10],-9%
same,growth at 10 µM,MOLT-4 [11],58%
same,growth at 1 µM,NCI-H522 [12],-14%
same,growth at 0.01 µM,NCI-H23,95%
same,growth at 0.1 µM,OVCAR-8 [13],85%
same,growth at 0.01 µM,RXF 393,101%
same,growth at 10 µM,ACHN [14],24%
same,growth at 10 µM,OVCAR-3,100%
same,growth at 10 µM,OVCAR-8 [15],80.1%
same,growth at 10 µM,HOP-92 [16],-1%
same,growth at 0.1 µM,SF-539 [17],92%
same,growth at 10 µM,CCRF-CEM,14%
same,growth at 0.001 µM,DU-145,109%
same,growth at 1 µM,NCI-H322M,69%
same,GI50,BT-549,3.12 µM
same,TGI,BT-549,> 100 µM
same,CC50,BT-549; [18],> 100 µM
